Test [1] relates to RAW264.7. Nature of the test: Cytotoxicity against mouse RAW264.7 cells assessed as reduction in cell viability after 24 hrs by MTS assay. The test is classed as functional, cell-based. The conditions noted are these: RAW264.7, 24 h. The essentials: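 RAW 264.7 murine macrophages (DMEM, 10% FBS, 37 °C, 5% CO2) seeded 6 × 10^3 cells/well and cultured 2 h. Medium then replaced with compound-containing medium (1.25−10.0 μM range), 24 h exposure. MTS reagent added, formazan read 2 h later at 492 nm with 690 nm background. IC50 reported; at least triplicate, mean ± SD.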

In test [2] the test system is RAW264.7. Nature of the test: Induction of ROS generation in mouse RAW264.7 cells at 5 uM after 24 hrs by H2DCFDA probe based fluorescence assay. Format: functional, cell-based. An outline of the steps:
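Adhered RAW 264.7 macrophages (2 h, 37 °C, 5% CO2) exposed to compounds at 5 μM without LPS for 24 h, compared with untreated cells. 2,7-Dichlorodihydrofluorescein diacetate added (final 10 μM) for an additional 10 min at 37 °C. Dichlorofluorescein fluorescence measured at λex/λem 485/518 nm. At least triplicate.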

Test [3] has as its system RAW264.7. Nature of the test: Immunomodulatory activity in mouse RAW264.7 cells assessed as inhibition of LPS-induced ROS level at 5 uM after 24 hrs by H2DCFDA probe based fluorescence assay relative to control. Format: functional. The following applies: RAW264.7, 24 h. The essentials: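 RAW 264.7 macrophages allowed to adhere 2 h at 37 °C, 5% CO2, then given compounds (5 μM) co-incubated with E. coli serotype 055:B5 LPS (1.0 μg/mL) for 24 h. DCFH-DA then added (final 10 μM) for 10 min at 37 °C. Fluorescence read at 485/518 nm; % reduction of LPS-induced ROS. At least triplicate, mean ± SD.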

SMILES strings stand for the structures. pIC50: −log10 of the molar value. Activity calls are given as the source filed them. The rule behind the calls is not given here.

As usually defined, the pIC50 is the negative decadic logarithm of the IC50, by convention in mol/L. `CC(C)C(C)[C@H](O)[C@@H]1O[C@H]2C[C@H]3[C@@H]4C[C@H](O[C@@H]5O[C@H](C)[C@@H](O)[C@H](O[C@@H]6O[C@H](C)[C@@H](O[C@@H]7O[C@H](CO)[C@@H](O)[C@H](O)[C@H]7O[C@@H]7O[C@H](C)[C@H](O)[C@H](O)[C@H]7O)[C@H](O)[C@H]6O[C@@H]6O[C@H](C)[C@@H](O)[C@H](O)[C@H]6O)[C@H]5O)[C@H]5C[C@@H](OS(=O)(=O)O)CC[C@]5(C)C4=CC[C@]3(C)[C@H]2[C@@]1(C)O` (stereo partly specified): the pIC50 in the test on RAW264.7 [1] is 5.00 to 5.90. In addition, in the test with RAW264.7 [2], the outcome was inactive.
The inhibition is the drop in the measured response relative to a control, in per cent. For `CCC(C)[C@H](O)[C@@H]1O[C@H]2C[C@H]3[C@@H]4C[C@H](O[C@@H]5O[C@H](C)[C@@H](O)[C@H](O[C@@H]6O[C@H](C)[C@@H](O[C@@H]7O[C@H](CO)[C@@H](O)[C@H](O)[C@H]7O[C@@H]7O[C@H](C)[C@H](O)[C@H](O)[C@H]7O)[C@H](O)[C@H]6O[C@@H]6O[C@H](C)[C@@H](O)[C@H](O)[C@H]6O)[C@H]5O)[C@H]5C[C@@H](OS(=O)(=O)O)CC[C@]5(C)C4=CC[C@]3(C)[C@H]2[C@@]1(C)O` (stereo partly specified), the inhibition at 5 µM with RAW264.7 [3] came out at 40%. Besides, the result in the test with RAW264.7 [2] was inactive.
Regarding `CC(=O)[C@H]1CC[C@H]2[C@@H]3C[C@H](O[C@@H]4O[C@H](C)[C@@H](O)[C@H](O[C@@H]5OC[C@@H](O[C@@H]6O[C@H](C)[C@@H](O)[C@H](O)[C@H]6O[C@@H]6O[C@H](C)[C@H](O)[C@H](O)[C@H]6O)[C@H](O)[C@H]5O[C@@H]5O[C@H](C)[C@@H](O)[C@H](O)[C@H]5O)[C@H]4O)[C@H]4C[C@@H](OS(=O)(=O)O)CC[C@]4(C)C3=CC[C@]12C`, in the test with RAW264.7 [1], the negative logarithm of the IC50 (pIC50) is 5.00 to 5.90. Moreover, the outcome with RAW264.7 [2] was inactive.
For `CC(C)CC(=O)C[C@](C)(O)[C@H]1CC[C@H]2[C@@H]3C[C@H](O[C@@H]4O[C@H](C)[C@@H](O)[C@H](O[C@@H]5OC[C@@H](O[C@@H]6O[C@H](CO)[C@H](O)[C@H](O)[C@H]6O[C@@H]6O[C@H](C)[C@H](O)[C@H](O)[C@H]6O)[C@H](O)[C@H]5O[C@@H]5O[C@H](C)[C@@H](O)[C@H](O)[C@H]5O)[C@H]4O)[C@H]4C[C@@H](OS(=O)(=O)O)CC[C@]4(C)C3=CC[C@@]21C`, in the test with RAW264.7 [1], the negative logarithm of the IC50 (pIC50) is 5.15. In addition, the outcome in the test on RAW264.7 [2] was inactive.
The corresponding values for `C[C@H]1O[C@@H](O[C@H]2[C@H](O[C@@H]3CO[C@@H](O[C@@H]4[C@@H](O)[C@H](O[C@H]5C[C@@H]6C(=CC[C@@]7(C)[C@H]6CC[C@@H]7[C@@](C)(O)C(=O)/C=C/C(C)(C)O)[C@@]6(C)CC[C@H](OS(=O)(=O)O)C[C@H]56)O[C@H](C)[C@H]4O)[C@H](O[C@@H]4O[C@H](C)[C@@H](O)[C@H](O)[C@H]4O)[C@H]3O)O[C@H](C)[C@@H](O)[C@@H]2O)[C@H](O)[C@@H](O)[C@H]1O` are 5.00 to 5.90 and “inactive”.
With `CC(C)[C@H](C)[C@@H]1O[C@H]1[C@](C)(O)[C@H]1[C@@H](O)C[C@H]2[C@@H]3C[C@H](O[C@@H]4O[C@H](C)[C@@H](O)[C@H](O[C@@H]5O[C@H](C)[C@@H](O[C@@H]6O[C@H](CO)[C@@H](O)[C@H](O)[C@H]6O[C@@H]6O[C@H](C)[C@H](O)[C@H](O)[C@H]6O)[C@H](O)[C@H]5O[C@@H]5O[C@H](C)[C@@H](O)[C@H](O)[C@H]5O)[C@H]4O)[C@H]4C[C@@H](OS(=O)(=O)O)CC[C@]4(C)C3=CC[C@]12C`, the pIC50 in the test on RAW264.7 [1] was 5.19. Also, in the test on RAW264.7 [2], the outcome was inactive.
Regarding `CC(C)CC(=O)C[C@](C)(O)[C@H]1CC[C@H]2[C@@H]3C[C@H](O[C@@H]4O[C@H](C)[C@@H](O)[C@H](O[C@@H]5OC[C@@H](O[C@@H]6O[C@H](CO)[C@@H](O)[C@H](O)[C@H]6O[C@@H]6O[C@H](C)[C@H](O)[C@H](O)[C@H]6O)[C@H](O)[C@H]5O[C@@H]5O[C@H](C)[C@@H](O)[C@H](O)[C@H]5O)[C@H]4O)[C@H]4C[C@@H](OS(=O)(=O)O)CC[C@]4(C)C3=CC[C@@]21C`, the outcome in the test on RAW264.7 [2] was inactive.
In the case of `CC(C)CC[C@H](O)[C@](C)(O)[C@H]1CC[C@H]2[C@@H]3C[C@H](O[C@@H]4O[C@H](C)[C@@H](O)[C@H](O[C@@H]5OC[C@@H](O[C@@H]6O[C@H](C)[C@@H](O)[C@H](O)[C@H]6O[C@@H]6O[C@H](C)[C@H](O)[C@H](O)[C@H]6O)[C@H](O)[C@H]5O[C@@H]5O[C@H](C)[C@@H](O)[C@H](O)[C@H]5O)[C@H]4O)[C@H]4C[C@@H](OS(=O)(=O)O)CC[C@]4(C)C3=CC[C@]12C`, the inhibition at 5 µM in the test on RAW264.7 [3] amounted to 28%. The negative-log IC50 (pIC50) in the test on RAW264.7 [1] is 5.00 to 5.90. Also, in the test with RAW264.7 [2], the outcome was inactive.
Turning to `CC(C)=CC[C@H](O)[C@](C)(O)[C@H]1CC[C@H]2[C@@H]3C[C@H](O[C@@H]4O[C@H](C)[C@@H](O)[C@H](O[C@@H]5OC[C@@H](O[C@@H]6O[C@H](C)[C@@H](O)[C@H](O)[C@H]6O[C@@H]6O[C@H](C)[C@H](O)[C@H](O)[C@H]6O)[C@H](O)[C@H]5O[C@@H]5O[C@H](C)[C@@H](O)[C@H](O)[C@H]5O)[C@H]4O)[C@H]4C[C@@H](OS(=O)(=O)O)CC[C@]4(C)C3=CC[C@]12C`, the result in the test on RAW264.7 [2] was inactive.
On to `CC(C)CCC(=O)[C@](C)(O)[C@H]1CC[C@H]2[C@@H]3C[C@H](O[C@@H]4O[C@H](C)[C@@H](O)[C@H](O[C@@H]5OC[C@@H](O[C@@H]6O[C@H](C)[C@@H](O)[C@H](O)[C@H]6O[C@@H]6O[C@H](C)[C@H](O)[C@H](O)[C@H]6O)[C@H](O)[C@H]5O[C@@H]5O[C@H](C)[C@@H](O)[C@H](O)[C@H]5O)[C@H]4O)[C@H]4C[C@@H](OS(=O)(=O)O)CC[C@]4(C)C3=CC[C@@]21C`, for which, in the test with RAW264.7 [3], the inhibition at 5 µM is 55%. In addition, the result in the test on RAW264.7 [2] was inactive.
For `CC(=O)[C@H]1CC[C@H]2[C@@H]3C[C@H](O[C@@H]4O[C@H](C)[C@@H](O)[C@H](O[C@@H]5OC[C@@H](O[C@@H]6O[C@H](CO)[C@H](O)[C@H](O)[C@H]6O[C@@H]6O[C@H](C)[C@H](O)[C@H](O)[C@H]6O)[C@H](O)[C@H]5O[C@@H]5O[C@H](C)[C@@H](O)[C@H](O)[C@H]5O)[C@H]4O)[C@H]4C[C@@H](OS(=O)(=O)O)CC[C@]4(C)C3=CC[C@]12C`, the pIC50 in the test on RAW264.7 [1] is 5.00 to 5.90. Besides, the outcome in the test on RAW264.7 [2] was inactive.

These data come from ChEMBL document CHEMBL4130468, “Furostane Series Asterosaponins and Other Unusual Steroid Oligoglycosides from the Tropical Starfish Pentaceraster regulus” (J Nat Prod, 2017).
